Results gathered from unrelated publications.
Observed: enzyme activity
Action: inhibitor
PFF0160c: Dihydroorotate dehydrogenase (quinone), mitochondrial (PFF0160c, Plasmodium falciparum, UniProt Q08210)
PFF0160c E182D: Dihydroorotate dehydrogenase (quinone), mitochondrial (PFF0160c, Plasmodium falciparum, UniProt Q08210, E182D)

| Structure (SMILES) | target | assay | IC50 [nM] |
| --- | --- | --- | --- |
| Cc1c(Cc2ccc(C(F)(F)F)nc2)c[nH]c1C(=O)N[C@@H](C)CO | PFF0160c | absorbance | 2700 |
| CCN(CC)CC#Cc1ccc2[nH]c(C)c(Cl)c(=O)c2c1 | PFF0160c E182D | absorbance | > 10000 |
| Cc1cc(Nc2ccc(Cl)cc2)n2ncnc2n1 | PFF0160c |  | 1600 |
| Cc1[nH]c(C(=O)NC(C)c2cnn(C)c2)c(C)c1Cc1ccc(C(F)(F)F)nc1 (stereo not shown) | PFF0160c | absorbance | > 30000 |
| Cc1nc(Nc2ccc(S(F)(F)(F)(F)F)cc2)c2c(CO)noc2n1 | PFF0160c | absorbance | 2800 |
| COC(=O)C1=CNC=C(C(=O)OC)C1c1ccc(Cl)c([N+](=O)[O-])c1 | PFF0160c | absorbance | 716 |
| Cc1nc(Nc2ccc(C(F)(F)F)cc2)c2c(C(F)(F)F)noc2n1 | PFF0160c | absorbance | 33 |
| CCCOc1ccccc1-c1nc2sc3c(c2c(=O)[nH]1)CCN(C)C3 | PFF0160c E182D | absorbance | 911 |
| Cc1nc(NC2Cc3cc(F)c(F)cc3C2)c2c(C)noc2n1 | PFF0160c | absorbance | 48 |
| Cc1cc(C(C)NC(=O)c2[nH]cc(-c3c[nH]c4cc(C(F)(F)F)ccc34)c2C)no1 (stereo not shown) | PFF0160c | absorbance | > 100000 |
